# In ChEMBL document CHEMBL3414437, “Synthesis of CDDO-amino acid-nitric oxide donor trihybrids as potential antitumor agents against both drug-sensitive and drug-resistant colon cancer” (J Med Chem, 2015):
# Activity calls are given as the source filed them. No cut-off for these calls is given here.
# Experiments:
# [1] = molecular target: RAC-alpha serine/threonine-protein kinase (Homo sapiens) (UniProt P31749); test: Inhibition of AKT protein phosphorylation in human HCT8 cells at 0.25 to 1 uM incubated for 24 hrs by Western blotting method; format: cell-based; settings: HCT-8
# Sequence of RAC-alpha serine/threonine-protein kinase (Homo sapiens) (P31749 whole entry): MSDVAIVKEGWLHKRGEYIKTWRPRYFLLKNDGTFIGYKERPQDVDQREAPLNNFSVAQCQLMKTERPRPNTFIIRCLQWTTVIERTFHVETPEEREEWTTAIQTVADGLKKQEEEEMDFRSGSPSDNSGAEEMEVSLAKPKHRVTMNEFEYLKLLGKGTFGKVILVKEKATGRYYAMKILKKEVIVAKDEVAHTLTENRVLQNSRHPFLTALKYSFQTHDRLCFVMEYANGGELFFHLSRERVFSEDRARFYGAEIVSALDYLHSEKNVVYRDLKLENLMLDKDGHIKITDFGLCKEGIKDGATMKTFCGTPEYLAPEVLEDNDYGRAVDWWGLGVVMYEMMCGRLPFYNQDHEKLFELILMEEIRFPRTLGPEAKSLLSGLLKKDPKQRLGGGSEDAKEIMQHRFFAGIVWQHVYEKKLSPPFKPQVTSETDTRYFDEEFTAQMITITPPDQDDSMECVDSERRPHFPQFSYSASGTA
# Procedure, shortened: (§1)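 Cells (1 x 10^6) grown 24 h in 6 cm dishes, then exposed in duplicate for 24 h to 0.25, 0.5 or 1 µM compound, with or without PTIO. Lysates (20 µg/lane) were run on 7.5% SDS-PAGE, blotted to PVDF and blocked in 5% milk. HRP secondaries with ECL detection; bands quantified by densitometry against β-actin or GAPDH. Three separate experiments, mean ± SD.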
# [2] = tested on: HCT-8; test: Inhibition of ERK protein phosphorylation in human HCT8 cells at 0.25 to 1 uM incubated for 24 hrs by Western blotting method; format: cell-based; procedure, shortened: as §1
# [3] = tested on: Mus musculus; test: Toxicity in nude BALB/c mouse xenografted with FU-resistant human HCT8 cells assessed as abnormal color changes in heart at 17.8 to 35.7 umol/kg administered as via oral gavage daily for 21 days; format: organism-based, HCT-8; settings: in vivo, 504 h
# Procedure, shortened: (§2)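 Male BALB/c nude mice aged 6-8 weeks, implanted s.c. in the right flank with HCT-8/5-FU cells (2 × 10^6). Once tumors reached 180-200 mm3 (days 9-11), randomized to daily gavage for 21 days in cremophor-EL/DMSO/PBS (1:1:8), 0.2 mL. At the end, liver, kidney, lung and heart checked for size, colour and weight. n = 8 per group.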
# [4] = tested on: Mus musculus; test: Toxicity in nude BALB/c mouse xenografted with FU-resistant human HCT8 cells assessed as abnormal weight changes in liver at 17.8 to 35.7 umol/kg administered as via oral gavage daily for 21 days; format: organism-based, HCT-8; settings: in vivo, 504 h; procedure, shortened: as §2
# [5] = tested on: Mus musculus; test: Toxicity in nude BALB/c mouse xenografted with FU-resistant human HCT8 cells assessed as abnormal weight changes in heart at 59.4 umol/kg administered as via oral gavage daily for 21 days; format: organism-based, HCT-8; settings: in vivo, 504 h; procedure, shortened: as §2
# [6] = molecular target: RAC-alpha serine/threonine-protein kinase (Homo sapiens) (UniProt P31749); test: Inhibition of AKT protein phosphorylation in human HCT8 cells at 1 uM incubated for 24 hrs by Western blotting method; format: cell-based; settings: HCT-8; procedure, shortened: as §1
# [7] = tested on: HCT-8; test: Inhibition of P-gp protein expression in FU-resistant human HCT8 cells at 1 uM incubated for 24 hrs by Western blotting method; format: functional, cell-based; procedure, shortened: as §1
inhibition [6],SMILES,inhibition [1],inhibition [2],Activity [3],Activity [4],Activity [5],inhibition [7]
–,CC1(C)CC[C@]2(C(=O)NCC(=O)OCC#CCOc3no[n+]([O-])c3S(=O)(=O)c3ccccc3)CC[C@]3(C)[C@H](C(=O)C=C4[C@@]5(C)C=C(C#N)C(=O)C(C)(C)[C@@H]5CC[C@]43C)[C@@H]2C1,Dose-dependent effect,Dose-dependent effect,Non-toxic,Non-toxic,–,–
Active,COC(=O)[C@]12CCC(C)(C)C[C@H]1[C@H]1C(=O)C=C3[C@@]4(C)C=C(C#N)C(=O)C(C)(C)[C@@H]4CC[C@@]3(C)[C@]1(C)CC2 [BARDOXOLONE METHYL],–,–,–,–,Non-toxic,inactive
